Source: ChEMBL document CHEMBL5058577, “EUbOPEN Chemogenomics Library 2 (Multiplex)” (2022)

System: Fibroblast
Experiment: Multiplex assay against human fibroblast
Assay type: toxicity, cell-based
In short: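 Per cents of healthy-nucleus cells form the tubulin, mitochondrial-mass and membrane-permeability phenotype values. Live cells were stained at seeding with Hoechst33342, BioTracker Green Microtubule Cytoskeleton Dye, MitoTracker Red and Annexin V Alexa Fluor 680. After compound addition they were imaged on a CQ1 microscope at 37°C and 5% CO2, and CellPathfinder machine-learning gating split them into Hoechst high-intensity objects or normal cells, normal cells into healthy, pyknosed or fragmented nuclei, and pyknosed cells into mitotic or apoptotic.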

[1] = 12 h, 1 µM, compound concentration 1 uM, replicate 1
[2] = 12 h, 1 µM, compound concentration 1 uM, replicate 2
[3] = 12 h, 10 µM, compound concentration 10 uM, replicate 1
[4] = 12 h, 10 µM, compound concentration 10 uM, replicate 2
[5] = 24 h, 1 µM, compound concentration 1 uM, replicate 1
[6] = 24 h, 1 µM, compound concentration 1 uM, replicate 2
[7] = 24 h, 10 µM, compound concentration 10 uM, replicate 1
[8] = 24 h, 10 µM, compound concentration 10 uM, replicate 2
[9] = 48 h, 1 µM, compound concentration 1 uM, replicate 1
[10] = 48 h, 1 µM, compound concentration 1 uM, replicate 2
[11] = 48 h, 10 µM, compound concentration 10 uM, replicate 1
[12] = 48 h, 10 µM, compound concentration 10 uM, replicate 2

With CC(C)(C)c1ccc(S(=O)(=O)Nc2ccc(Cl)cc2C(=O)c2cc[n+]([O-])cc2)cc1 [VERCIRNON] as the compound, how does the “Population Apoptotic (%)” value [1] read?
The value was 63%.

What about the “Population Fragmented Nuclei (%)” value [1] of the same compound?
The value was 19%.

And the “Population Healthy Nuclei (%)” value [1]?
The value was 65%.

And the “Population Hoechst High Intensity Objects (%)” value [1]?
The value was 2%.

What about the “Population Membrane Permeable-Phenotype (%)” value [1] of the same compound?
The value was 1%.

And the “Population Mitochondria Different-Phenotype (%)” value [1]?
The value was 3%.

What about the “Population Mitotic Cells (%)” value [1] of the same compound?
Its value is 36%.

What about the “Population Normal (%)” value [1] of the same compound?
The value was 97%.

What about the “Population Pyknosed Nuclei (%)” value [1] of the same compound?
Its value is 15%.

What about the “Population Tubulin-Different-Phenotype (%)” value [1] of the same compound?
Its value is 20%.

What about the “Total Cell Count” value [1] of the same compound?
The value was 148.

What about the “Population Apoptotic (%)” value [2] of the same compound?
Its value is 50%.

And the “Population Fragmented Nuclei (%)” value [2]?
The value was 27%.

What about the “Population Healthy Nuclei (%)” value [2] of the same compound?
Its value is 46%.

What about the “Population Hoechst High Intensity Objects (%)” value [2] of the same compound?
Its value is 7%.

And the “Population Membrane Permeable-Phenotype (%)” value [2]?
The value was 6%.

And the “Population Mitochondria Different-Phenotype (%)” value [2]?
Its value is 1%.

What about the “Population Mitotic Cells (%)” value [2] of the same compound?
Its value is 50%.

And the “Population Normal (%)” value [2]?
Its value is 92%.

What about the “Population Pyknosed Nuclei (%)” value [2] of the same compound?
Its value is 25%.

What about the “Population Tubulin-Different-Phenotype (%)” value [2] of the same compound?
The value was 41%.

And the “Total Cell Count” value [2]?
The value was 152.

What about the “Population Apoptotic (%)” value [3] of the same compound?
Its value is 59%.

What about the “Population Fragmented Nuclei (%)” value [3] of the same compound?
The value was 14%.

What about the “Population Healthy Nuclei (%)” value [3] of the same compound?
Its value is 64%.

What about the “Population Hoechst High Intensity Objects (%)” value [3] of the same compound?
Its value is 3%.

What about the “Population Membrane Permeable-Phenotype (%)” value [3] of the same compound?
The value was 3%.

And the “Population Mitochondria Different-Phenotype (%)” value [3]?
The value was 1%.

And the “Population Mitotic Cells (%)” value [3]?
Its value is 40%.

And the “Population Normal (%)” value [3]?
Its value is 96%.

And the “Population Pyknosed Nuclei (%)” value [3]?
Its value is 21%.

And the “Population Tubulin-Different-Phenotype (%)” value [3]?
The value was 46%.

And the “Total Cell Count” value [3]?
The value was 107.

And the “Population Apoptotic (%)” value [4]?
Its value is 48%.

And the “Population Fragmented Nuclei (%)” value [4]?
Its value is 30%.

What about the “Population Healthy Nuclei (%)” value [4] of the same compound?
The value was 44%.

What about the “Population Hoechst High Intensity Objects (%)” value [4] of the same compound?
The value was 5%.

What about the “Population Membrane Permeable-Phenotype (%)” value [4] of the same compound?
The value was 8%.

What about the “Population Mitochondria Different-Phenotype (%)” value [4] of the same compound?
Its value is 10%.

What about the “Population Mitotic Cells (%)” value [4] of the same compound?
Its value is 51%.

And the “Population Normal (%)” value [4]?
Its value is 94%.

What about the “Population Pyknosed Nuclei (%)” value [4] of the same compound?
Its value is 25%.

What about the “Population Tubulin-Different-Phenotype (%)” value [4] of the same compound?
The value was 66%.

And the “Total Cell Count” value [4]?
The value was 114.

What about the “Population Apoptotic (%)” value [5] of the same compound?
Its value is 55%.

And the “Population Fragmented Nuclei (%)” value [5]?
The value was 23%.

And the “Population Healthy Nuclei (%)” value [5]?
Its value is 62%.

And the “Population Hoechst High Intensity Objects (%)” value [5]?
The value was 0%.

And the “Population Membrane Permeable-Phenotype (%)” value [5]?
Its value is 4%.

What about the “Population Mitochondria Different-Phenotype (%)” value [5] of the same compound?
The value was 1%.

What about the “Population Mitotic Cells (%)” value [5] of the same compound?
The value was 45%.

And the “Population Normal (%)” value [5]?
Its value is 99%.

And the “Population Pyknosed Nuclei (%)” value [5]?
The value was 14%.

What about the “Population Tubulin-Different-Phenotype (%)” value [5] of the same compound?
Its value is 27%.

And the “Total Cell Count” value [5]?
The value was 141.

And the “Population Apoptotic (%)” value [6]?
The value was 54%.

And the “Population Fragmented Nuclei (%)” value [6]?
Its value is 25%.

What about the “Population Healthy Nuclei (%)” value [6] of the same compound?
The value was 57%.

What about the “Population Hoechst High Intensity Objects (%)” value [6] of the same compound?
Its value is 7%.

And the “Population Membrane Permeable-Phenotype (%)” value [6]?
Its value is 7%.

What about the “Population Normal (%)” value [6] of the same compound?
Its value is 92%.

And the “Population Pyknosed Nuclei (%)” value [6]?
The value was 16%.

What about the “Population Tubulin-Different-Phenotype (%)” value [6] of the same compound?
Its value is 40%.

And the “Total Cell Count” value [6]?
Its value is 142.

What about the “Population Apoptotic (%)” value [7] of the same compound?
The value was 66%.

And the “Population Fragmented Nuclei (%)” value [7]?
The value was 16%.

What about the “Population Healthy Nuclei (%)” value [7] of the same compound?
Its value is 66%.

What about the “Population Hoechst High Intensity Objects (%)” value [7] of the same compound?
Its value is 1%.

What about the “Population Membrane Permeable-Phenotype (%)” value [7] of the same compound?
Its value is 4%.

And the “Population Mitochondria Different-Phenotype (%)” value [7]?
The value was 2%.

And the “Population Mitotic Cells (%)” value [7]?
Its value is 33%.

And the “Population Normal (%)” value [7]?
The value was 98%.

And the “Population Pyknosed Nuclei (%)” value [7]?
Its value is 16%.

What about the “Population Tubulin-Different-Phenotype (%)” value [7] of the same compound?
The value was 40%.

What about the “Total Cell Count” value [7] of the same compound?
Its value is 114.

And the “Population Apoptotic (%)” value [8]?
The value was 41%.

And the “Population Fragmented Nuclei (%)” value [8]?
Its value is 32%.

What about the “Population Healthy Nuclei (%)” value [8] of the same compound?
The value was 42%.

What about the “Population Hoechst High Intensity Objects (%)” value [8] of the same compound?
The value was 0%.

And the “Population Membrane Permeable-Phenotype (%)” value [8]?
The value was 21%.

What about the “Population Mitochondria Different-Phenotype (%)” value [8] of the same compound?
Its value is 9%.

What about the “Population Mitotic Cells (%)” value [8] of the same compound?
The value was 58%.

What about the “Population Normal (%)” value [8] of the same compound?
Its value is 99%.

What about the “Population Pyknosed Nuclei (%)” value [8] of the same compound?
The value was 24%.

What about the “Population Tubulin-Different-Phenotype (%)” value [8] of the same compound?
The value was 82%.

And the “Total Cell Count” value [8]?
Its value is 120.

What about the “Population Apoptotic (%)” value [9] of the same compound?
The value was 61%.

What about the “Population Fragmented Nuclei (%)” value [9] of the same compound?
Its value is 29%.

What about the “Population Healthy Nuclei (%)” value [9] of the same compound?
The value was 58%.

And the “Population Hoechst High Intensity Objects (%)” value [9]?
The value was 1%.

And the “Population Membrane Permeable-Phenotype (%)” value [9]?
Its value is 1%.

What about the “Population Mitochondria Different-Phenotype (%)” value [9] of the same compound?
The value was 1%.

And the “Population Mitotic Cells (%)” value [9]?
Its value is 38%.

And the “Population Normal (%)” value [9]?
Its value is 98%.

And the “Population Pyknosed Nuclei (%)” value [9]?
Its value is 12%.

And the “Population Tubulin-Different-Phenotype (%)” value [9]?
Its value is 25%.

What about the “Total Cell Count” value [9] of the same compound?
Its value is 151.

What about the “Population Apoptotic (%)” value [10] of the same compound?
The value was 62%.

What about the “Population Fragmented Nuclei (%)” value [10] of the same compound?
The value was 32%.

And the “Population Healthy Nuclei (%)” value [10]?
The value was 55%.

And the “Population Hoechst High Intensity Objects (%)” value [10]?
Its value is 6%.

What about the “Population Membrane Permeable-Phenotype (%)” value [10] of the same compound?
Its value is 6%.

What about the “Population Mitochondria Different-Phenotype (%)” value [10] of the same compound?
Its value is 9%.

And the “Population Mitotic Cells (%)” value [10]?
Its value is 37%.

And the “Population Normal (%)” value [10]?
The value was 93%.

What about the “Population Pyknosed Nuclei (%)” value [10] of the same compound?
Its value is 11%.

And the “Population Tubulin-Different-Phenotype (%)” value [10]?
Its value is 37%.

And the “Total Cell Count” value [10]?
The value was 145.

What about the “Population Apoptotic (%)” value [11] of the same compound?
The value was 62%.

What about the “Population Fragmented Nuclei (%)” value [11] of the same compound?
The value was 22%.

And the “Population Healthy Nuclei (%)” value [11]?
Its value is 64%.

What about the “Population Hoechst High Intensity Objects (%)” value [11] of the same compound?
The value was 2%.

What about the “Population Membrane Permeable-Phenotype (%)” value [11] of the same compound?
Its value is 1%.

And the “Population Mitochondria Different-Phenotype (%)” value [11]?
The value was 0%.

What about the “Population Mitotic Cells (%)” value [11] of the same compound?
Its value is 37%.

And the “Population Normal (%)” value [11]?
The value was 97%.

What about the “Population Pyknosed Nuclei (%)” value [11] of the same compound?
The value was 13%.

And the “Population Tubulin-Different-Phenotype (%)” value [11]?
The value was 38%.

What about the “Total Cell Count” value [11] of the same compound?
Its value is 120.

What about the “Population Apoptotic (%)” value [12] of the same compound?
Its value is 46%.

What about the “Population Fragmented Nuclei (%)” value [12] of the same compound?
Its value is 42%.

And the “Population Healthy Nuclei (%)” value [12]?
Its value is 46%.

What about the “Population Hoechst High Intensity Objects (%)” value [12] of the same compound?
The value was 4%.

What about the “Population Membrane Permeable-Phenotype (%)” value [12] of the same compound?
Its value is 16%.

What about the “Population Mitochondria Different-Phenotype (%)” value [12] of the same compound?
Its value is 12%.

And the “Population Mitotic Cells (%)” value [12]?
The value was 53%.

And the “Population Normal (%)” value [12]?
The value was 95%.

What about the “Population Pyknosed Nuclei (%)” value [12] of the same compound?
The value was 11%.

What about the “Population Tubulin-Different-Phenotype (%)” value [12] of the same compound?
The value was 72%.

And the “Total Cell Count” value [12]?
Its value is 122.
